Measurements as given in ChEMBL document CHEMBL5053495, “A Versatile Sub-Nanomolar Fluorescent Ligand Enables NanoBRET Binding Studies and Single-Molecule Microscopy at the Histamine H3 Receptor” (J Med Chem, 2021).
Blank lines part the entries; values can stand above or below the compound they belong to.

Key:
Histamine H3 receptor [1] = molecular target: T1, Histamine H3 receptor (Homo sapiens, UniProt Q9Y5N1); assay: Binding affinity in human H3 receptor expressed in HEK293 cells by confocal microscopy; type: cell-based
Histamine H3 receptor [2] = molecular target: T1, Histamine H3 receptor; assay: Binding affinity in human H3R as assessed as dissociation time constant using confocal microscopy relative to control
Histamine H3 receptor [3] = molecular target: T1, Histamine H3 receptor; assay: Binding affinity to human H3 receptor assessed as labeling efficiency by measuring dual color acquisition at 3 nM by microscopy based TIRF assay
Histamine H3 receptor [4] = molecular target: T1, Histamine H3 receptor; assay: Binding affinity in Nluc-hH3R assessed as association rate constant by NanoBRET binding assay
Histamine H1 receptor = Histamine H1 receptor (Homo sapiens, UniProt P35367); assay: Displacement of [3H]mepyramine from human H1R receptor expressed in HEK293 cells by radioligand competition binding assay; type: cell-based
Homo sapiens [5] = organism: Homo sapiens; assay: Selectivity ratio of Ki for human H2 receptor to Ki for human H3 receptor
Histamine H3 receptor [6] = molecular target: T1, Histamine H3 receptor; assay: Displacement of [3H]UR-P1294 from human H3R receptor expressed in HEK293 cells by radioligand competition binding assay; type: cell-based
Histamine H3 receptor [7] = molecular target: T1, Histamine H3 receptor; assay: Binding affinity in human H3R assessed as association rate constant using confocal microscopy
Histamine H3 receptor [8] = molecular target: T1, Histamine H3 receptor; assay: Inhibition of human H3R expressed in HEK293-A cells assessed as inhibition of imetit-induced Gi2 activation by BRET assay; type: cell-based
Histamine H3 receptor [9] = molecular target: T1, Histamine H3 receptor; assay: Binding affinity in human H3R assessed as association time constant by confocal microscopy
Histamine H2 receptor = Histamine H2 receptor (Homo sapiens, UniProt P25021); assay: Displacement of [3H]UR-DE25 from human H2R receptor expressed in HEK293 cells by radioligand competition binding assay; type: cell-based
Histamine H3 receptor [10] = molecular target: T1, Histamine H3 receptor; assay: Binding affinity in Nluc-hH3R assessed in HEK293 cells by NanoBRET binding assay; type: cell-based
Method in brief: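 Saturation NanoBRET binding of the fluorescent ligand at live HEK293 cells stably expressing NLuc-hH3R; acceptor/donor BRET ratio; pKd from saturation isotherm; three independent experiments, each in duplicate.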

Histamine H4 receptor = Histamine H4 receptor (Homo sapiens, UniProt Q9H3N8); assay: Displacement of [3H]histamine from human H4R receptor expressed in HEK293 cells by radioligand competition binding assay; type: cell-based
Histamine H3 receptor [11] = molecular target: T1, Histamine H3 receptor; assay: Binding affinity to human H3R expressed in HEK293 cells by flow cytometric analysis; type: cell-based
Histamine H3 receptor [12] = molecular target: T1, Histamine H3 receptor; assay: Binding affinity in Nluc-hH3R assessed as dissociation time constant by NanoBRET binding assay
Homo sapiens [13] = organism: Homo sapiens; assay: Selectivity ratio of Ki for human H4 receptor to Ki for human H3 receptor
Histamine H3 receptor [14] = molecular target: T1, Histamine H3 receptor; assay: Binding affinity in Nluc-hH3R assessed as association time constant receptor saturated after 15 mins by NanoBRET binding assay
Homo sapiens [15] = organism: Homo sapiens; assay: Selectivity ratio of Ki for human H1 receptor to Ki for human H3 receptor
Histamine H3 receptor [16] = molecular target: T1, Histamine H3 receptor; assay: Binding affinity in Nluc-hH3R assessed in HEK293T cells by NanoBRET binding assay; type: cell-based

T1 sequence (Q9Y5N1 whole entry): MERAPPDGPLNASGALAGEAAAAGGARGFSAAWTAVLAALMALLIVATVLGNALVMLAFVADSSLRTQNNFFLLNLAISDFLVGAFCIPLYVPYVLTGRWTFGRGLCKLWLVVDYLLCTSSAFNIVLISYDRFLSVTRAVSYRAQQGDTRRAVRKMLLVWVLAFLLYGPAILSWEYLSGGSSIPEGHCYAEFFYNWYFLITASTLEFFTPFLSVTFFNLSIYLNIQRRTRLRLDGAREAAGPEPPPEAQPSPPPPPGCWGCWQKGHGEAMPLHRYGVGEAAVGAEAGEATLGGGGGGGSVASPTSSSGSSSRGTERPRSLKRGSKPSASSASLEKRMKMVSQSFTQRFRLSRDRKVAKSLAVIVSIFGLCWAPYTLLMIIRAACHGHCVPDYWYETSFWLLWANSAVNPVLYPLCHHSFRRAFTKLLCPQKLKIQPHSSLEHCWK
Histamine H1 receptor, sequence (P35367 whole entry): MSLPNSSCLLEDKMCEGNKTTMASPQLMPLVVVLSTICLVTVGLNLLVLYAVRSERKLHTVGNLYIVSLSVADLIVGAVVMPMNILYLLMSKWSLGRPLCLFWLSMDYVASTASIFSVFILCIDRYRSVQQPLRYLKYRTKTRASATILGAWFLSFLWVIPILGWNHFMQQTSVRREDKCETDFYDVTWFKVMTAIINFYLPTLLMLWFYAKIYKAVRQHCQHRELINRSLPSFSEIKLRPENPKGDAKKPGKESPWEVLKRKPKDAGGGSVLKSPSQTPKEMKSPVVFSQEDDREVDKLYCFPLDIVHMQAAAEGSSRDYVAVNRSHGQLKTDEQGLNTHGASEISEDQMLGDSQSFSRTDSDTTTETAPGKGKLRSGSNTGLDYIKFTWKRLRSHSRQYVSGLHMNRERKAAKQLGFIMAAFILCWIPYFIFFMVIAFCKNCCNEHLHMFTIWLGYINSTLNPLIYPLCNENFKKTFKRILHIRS
Histamine H2 receptor, sequence (P25021 whole entry): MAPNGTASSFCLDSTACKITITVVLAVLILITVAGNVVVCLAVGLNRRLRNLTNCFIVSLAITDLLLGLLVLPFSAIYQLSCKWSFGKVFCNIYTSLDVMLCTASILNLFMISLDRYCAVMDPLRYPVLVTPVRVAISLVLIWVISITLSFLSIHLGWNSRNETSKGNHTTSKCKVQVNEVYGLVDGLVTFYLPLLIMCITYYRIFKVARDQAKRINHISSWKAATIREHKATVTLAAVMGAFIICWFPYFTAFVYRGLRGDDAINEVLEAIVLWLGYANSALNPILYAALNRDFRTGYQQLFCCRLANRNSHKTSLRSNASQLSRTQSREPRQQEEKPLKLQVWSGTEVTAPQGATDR

Structure (SMILES): CN(C)c1ccc2c(-c3ccc(C(=O)NCCOCCOCCOCCNC(=O)C4CCN(Cc5ccc(OCCCN6CCCCC6)cc5)CC4)cc3C(=O)[O-])c3ccc(=[N+](C)C)cc-3oc2c1
- Activity (Histamine H3 receptor [1]): 2.13 min⁻¹
- TIME (Histamine H3 receptor [2]): 0.0583 h
- Activity (Histamine H3 receptor [3]): 96.1%
- Activity (Histamine H3 receptor [4]): 0.71 min⁻¹ nM⁻¹
- Ki (Histamine H1 receptor): > 100000 nM
- Ratio Ki (Homo sapiens [5]): > 100000
- Ki (Histamine H3 receptor [6]): 0.302 nM
- Activity (Histamine H3 receptor [7]): 0.37 min⁻¹ nM⁻¹
- pKb (Histamine H3 receptor [8]): 9.04
- TIME (Histamine H3 receptor [9]): 0.008 h
- Ki (Histamine H2 receptor): > 100000 nM
- Kd (Histamine H3 receptor [10]): 0.158 nM
- Ki (Histamine H4 receptor): > 100000 nM
- Kd (Histamine H3 receptor [11]): 0.195 nM
- TIME (Histamine H3 receptor [12]): 0.107 h
- Ratio Ki (Homo sapiens [13]): > 100000
- TIME (Histamine H3 receptor [14]): 0.0328 h
- Ratio Ki (Homo sapiens [15]): > 100000

Structure (SMILES): O=C(O)C1CCN(Cc2ccc(OCCCN3CCCCC3)cc2)CC1
- Ki (Histamine H3 receptor [6]): 1.58 nM

Structure (SMILES): CCN1CCN(C(=O)c2ccc(-c3nc4ccccc4s3)s2)CC1
- Ki (Histamine H3 receptor [10]): 19.5 nM
- Ki (Histamine H3 receptor [16]): 19.5 nM

Structure (SMILES): NCCOCCOCCOCCNC(=O)C1CCN(Cc2ccc(OCCCN3CCCCC3)cc2)CC1
- Ki (Histamine H3 receptor [6]): 0.398 nM

Next, values leading:

- Ki (Histamine H3 receptor [6]): 0.275 nM
Structure (SMILES): CCOC(=O)C1CCN(Cc2ccc(OCCCN3CCCCC3)cc2)CC1

- Ki (Histamine H3 receptor [10]): 12.6 nM
- Ki (Histamine H3 receptor [16]): 5.01 nM
Structure (SMILES): N=C(N)SCCc1cnc[nH]1 [IMETIT]
